What was measured:
[1] = substrate: C=CCOC(=O)NCc1cccc(CN)c1; assay: (§1) Binding affinity to mouse SSAO
Outline: (§2)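 Mouse adipose membranes (1 µg protein/assay) assayed by Amplex Red/HRP H2O2 fluorimetry, 0.2 mol/L phosphate pH 7.4, 37 °C, 50 min, semicarbazide-insensitive signal subtracted. Km and Vmax by nonlinear Michaelis-Menten fitting; means of four independent measurements.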

[2] = substrate: Cc1ccc(CN)cc1F; assay: as §1; outline: as §2
[3] = substrate: NCCCCc1ccccc1; assay: as §1; outline: as §2
[4] = substrate: NCCCc1ccccc1; assay: as §1; outline: as §2
[5] = substrate: NCCc1ccc(F)cc1; assay: as §1; outline: as §2
[6] = substrate: NCCc1ccccc1; assay: as §1; outline: as §2
[7] = substrate: NCc1ccc(F)cc1; assay: as §1; outline: as §2
[8] = substrate: NCc1cccc(CNC(=O)CI)c1; assay: as §1; outline: as §2
[9] = substrate: NCc1cccc(CNC(=O)c2ccccc2)c1; assay: as §1; outline: as §2
[10] = substrate: NCc1ccccc1; assay: as §1; outline: as §2
[11] = substrate: C=CCOC(=O)NCc1cccc(CN)c1; assay: (§3) Binding affinity to human SSAO
Outline: (§4)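 Recombinant human VAP-1 (0.1 µg protein/assay), Amplex Red/HRP H2O2 fluorimetry in 0.2 mol/L phosphate pH 7.4, 37 °C, 50 min; semicarbazide-insensitive H2O2 subtracted. Km and Vmax from nonlinear Michaelis-Menten fit across substrate concentrations; means of four independent measurements.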

[12] = substrate: Cc1ccc(CN)cc1F; assay: as §3; outline: as §4
[13] = substrate: NCCCCc1ccccc1; assay: as §3; outline: as §4
[14] = substrate: NCCCc1ccccc1; assay: as §3; outline: as §4
[15] = substrate: NCCc1ccc(F)cc1; assay: as §3; outline: as §4
[16] = substrate: NCCc1ccccc1; assay: as §3; outline: as §4
[17] = substrate: NCc1ccc(F)cc1; assay: as §3; outline: as §4
[18] = substrate: NCc1cccc(CNC(=O)CI)c1; assay: as §3; outline: as §4
[19] = substrate: NCc1cccc(CNC(=O)c2ccccc2)c1; assay: as §3; outline: as §4
[20] = substrate: NCc1ccccc1; assay: as §3; outline: as §4

B1: Amine oxidase [copper-containing] 3 (Mus musculus), O70423 (protein)
chain: MTQKTTLVLLALAVITIFALVCVLLAGRSGDGGGLSQPLHCPSVLPSVQPRTHPSQSQPFADLSPEELTAVMSFLTKHLGPGLVDAAQARPSDNCVFSVELQLPAKAAALAHLDRGGPPPVREALAIIFFGGQPKPNVSELVVGPLPHPSYMRDVTVERHGGPLPYYRRPVLDREYQDIEEMIFHRELPQASGLLHHCCFYKHQGQNLLTMTTAPRGLQSGDRATWFGLYYNLSGAGFYPHPIGLELLIDHKALDPALWTIQKVFYQGRYYESLTQLEDQFEAGLVNVVLVPNNGTGGSWSLKSSVPPGPAPPLQFHPQGPRFSVQGSQVSSSLWAFSFGLGAFSGPRIFDIRFQGERVAYEISVQEAIALYGGNSPASMSTCYVDGSFGIGKYSTPLIRGVDCPYLATYVDWHFLLESQAPKTLRDAFCVFEQNQGLPLRRHHSDFYSHYFGGVVGTVLVVRSVSTLLNYDYIWDMVFHPNGAIEVKFHATGYISSAFFFGAGEKFGNRVGAHTLGTVHTHSAHFKVDLDVAGLKNWAWAEDMAFVPTIVPWQPEYQMQRLQVTRKLLETEEEAAFPLGGATPRYLYLASNHSNKWGHRRGYRIQILSFAGKPLPQESPIEKAFTWGRYHLAVTQRKEEEPSSSSIFNQNDPWTPTVNFTDFISNETIAGEDLVAWVTAGFLHIPHAEDIPNTVTAGNSVGFFLRPYNFFDEDPSFHSADSIYFREGQDATACEVNPLACLSQTATCAPEIPAFSHGGFAYRDN
[1]
  Km: 11.5 µM
[2]
  Km: 14.8 µM
[3]
  Km: 11.3 µM
[4]
  Km: 27 µM
[5]
  Km: 88.8 µM
[6]
  Km: 34.8 µM
[7]
  Km: 15.7 µM
[8]
  Km: 29.8 µM
[9]
  Km: 12.8 µM
[10]
  Km: 15.4 µM

B2: Amine oxidase [copper-containing] 3 (Homo sapiens), Q16853 (protein)
chain: MNQKTILVLLILAVITIFALVCVLLVGRGGDGGEPSQLPHCPSVSPSAQPWTHPGQSQLFADLSREELTAVMRFLTQRLGPGLVDAAQARPSDNCVFSVELQLPPKAAALAHLDRGSPPPAREALAIVFFGRQPQPNVSELVVGPLPHPSYMRDVTVERHGGPLPYHRRPVLFQEYLDIDQMIFNRELPQASGLLHHCCFYKHRGRNLVTMTTAPRGLQSGDRATWFGLYYNISGAGFFLHHVGLELLVNHKALDPARWTIQKVFYQGRYYDSLAQLEAQFEAGLVNVVLIPDNGTGGSWSLKSPVPPGPAPPLQFYPQGPRFSVQGSRVASSLWTFSFGLGAFSGPRIFDVRFQGERLVYEISLQEALAIYGGNSPAAMTTRYVDGGFGMGKYTTPLTRGVDCPYLATYVDWHFLLESQAPKTIRDAFCVFEQNQGLPLRRHHSDLYSHYFGGLAETVLVVRSMSTLLNYDYVWDTVFHPSGAIEIRFYATGYISSAFLFGATGKYGNQVSEHTLGTVHTHSAHFKVDLDVAGLENWVWAEDMVFVPMAVPWSPEHQLQRLQVTRKLLEMEEQAAFLVGSATPRYLYLASNHSNKWGHPRGYRIQMLSFAGEPLPQNSSMARGFSWERYQLAVTQRKEEEPSSSSVFNQNDPWAPTVDFSDFINNETIAGKDLVAWVTAGFLHIPHAEDIPNTVTVGNGVGFFLRPYNFFDEDPSFYSADSIYFRGDQDAGACEVNPLACLPQAAACAPDLPAFSHGGFSHN
[11]
  Km: 569 µM
[12]
  Km: 405 µM
[13]
  Km: 280 µM
[14]
  Km: 1670 µM
[15]
  Km: 1900 µM
[16]
  Km: 3720 µM
[17]
  Km: 205 µM
[18]
  Km: 525 µM
[19]
  Km: 630 µM
[20]
  Km: 224 µM

From ChEMBL document CHEMBL1137383, “New efficient substrates for semicarbazide-sensitive amine oxidase/VAP-1 enzyme: analysis by SARs and computational docking” (J Med Chem, 2006)
